Results: ChEMBL document CHEMBL4251609, “Substrate-derived triazolo- and azapeptides as inhibitors of cathepsins K and S” (Eur J Med Chem, 2018)
One block for each molecule: values may come before it. Activity calls are given as the source filed them. No cut-off for these calls is given here. Starred links: 1 amine or outer side, 2 acyl side, 3 side chain; linkers in the order of their positions; H or OH if unused. Non-standard residues stand in square brackets, D forms with d. Residues, ends and D or L forms follow the SMILES beside them. Tyr(3-NO2) = N[C@@H](Cc1ccc(O)c([N+](=O)[O-])c1)C(=O)O; X1 = O=C([C@H](Cc1ccccc1)n1cc(CN[*:1])nn1)[*:2]; 4Abz = Nc1ccc(C(=O)O)cc1

Tests used:
[1] = target: T1, Trypsin (Homo sapiens) (UniProt P07477+P07478+P35030); assay: Inhibition of trypsin (unknown origin) incubated for 30 mins using Abz-Thr-Pro-Arg-Ser-Ala-Leu-Gln-EDDnp substrate; type: protein assay
[2] = species: Homo sapiens; assay: Inhibition of chymotrypsin (unknown origin) incubated for 30 mins using Abz-Thr-Pro-Phe-Ser-Gly-Gln-EDDnp substrate
[3] = target: T2, Neutrophil elastase (Homo sapiens) (UniProt P08246); assay: Inhibition of human neutrophil elastase incubated for 30 mins using Abz-Ala-Pro-Glu-Glu-Ile-Met-Arg-Arg-Gln-(3-NO2-Tyr) substrate
T2 sequence (whole entry): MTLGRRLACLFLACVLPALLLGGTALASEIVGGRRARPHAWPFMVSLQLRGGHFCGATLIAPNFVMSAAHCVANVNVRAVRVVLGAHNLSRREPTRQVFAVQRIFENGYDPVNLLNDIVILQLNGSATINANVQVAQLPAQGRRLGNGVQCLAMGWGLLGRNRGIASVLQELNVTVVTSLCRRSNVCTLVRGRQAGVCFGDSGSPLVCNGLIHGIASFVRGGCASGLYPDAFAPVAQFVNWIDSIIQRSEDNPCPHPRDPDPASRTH

[4] = target: 72 kDa type IV collagenase (Homo sapiens) (UniProt P08253); assay: Inhibition of human recombinant MMP-2 expressed in CHO cells incubated for 30 mins by Mca-Arg-Pro-Pro-Gly-Phe-Ser-Ala-Phe-Lys(Dnp) substrate; type: cell-based
Sequence of 72 kDa type IV collagenase (Homo sapiens) (P08253 110-660 limits assumed): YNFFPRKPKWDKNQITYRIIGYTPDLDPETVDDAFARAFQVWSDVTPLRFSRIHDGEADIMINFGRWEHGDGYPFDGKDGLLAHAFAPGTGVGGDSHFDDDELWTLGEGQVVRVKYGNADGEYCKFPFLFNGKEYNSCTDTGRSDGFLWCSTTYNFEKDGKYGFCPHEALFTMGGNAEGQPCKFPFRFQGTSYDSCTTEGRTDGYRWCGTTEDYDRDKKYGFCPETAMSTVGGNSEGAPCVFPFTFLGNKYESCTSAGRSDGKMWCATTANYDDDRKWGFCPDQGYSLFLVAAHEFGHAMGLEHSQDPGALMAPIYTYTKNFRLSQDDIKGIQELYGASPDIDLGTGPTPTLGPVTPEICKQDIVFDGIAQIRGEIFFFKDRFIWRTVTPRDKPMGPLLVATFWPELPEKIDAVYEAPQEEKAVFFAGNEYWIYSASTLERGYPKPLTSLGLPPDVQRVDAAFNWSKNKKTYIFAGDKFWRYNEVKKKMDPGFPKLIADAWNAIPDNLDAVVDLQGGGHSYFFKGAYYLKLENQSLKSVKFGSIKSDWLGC

[5] = target: Cathepsin D (Homo sapiens) (UniProt P07339); assay: Inhibition of human cathepsin D incubated for 30 mins using Mca-Gly-Lys-Pro-Ile-Leu-Phe-Phe-Arg-Leu-Lys(Dnp)-D-Arg-NH2 substrate
Sequence of Cathepsin D (Homo sapiens) (P07339 65-162 limits assumed): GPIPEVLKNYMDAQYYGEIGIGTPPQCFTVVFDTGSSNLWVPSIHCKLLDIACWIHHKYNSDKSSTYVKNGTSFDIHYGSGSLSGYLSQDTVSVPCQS
Sequence of Cathepsin D (Homo sapiens) (P07339 169-412 limits assumed): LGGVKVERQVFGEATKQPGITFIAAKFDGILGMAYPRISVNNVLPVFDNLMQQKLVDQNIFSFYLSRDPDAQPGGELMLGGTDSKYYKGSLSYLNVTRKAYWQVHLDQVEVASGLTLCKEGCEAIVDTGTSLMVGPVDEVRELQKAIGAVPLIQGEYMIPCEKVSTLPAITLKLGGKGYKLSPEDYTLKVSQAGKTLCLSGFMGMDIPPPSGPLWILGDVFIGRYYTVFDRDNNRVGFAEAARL

[6] = target: T3, Pro-cathepsin H (Homo sapiens) (UniProt P09668); assay: Inhibition of human cathepsin H using fluorogenic AMC-derived peptide substrate assessed as reduction in residual activity preincubated for 30 mins followed by substrate addition
T3 sequence (whole entry): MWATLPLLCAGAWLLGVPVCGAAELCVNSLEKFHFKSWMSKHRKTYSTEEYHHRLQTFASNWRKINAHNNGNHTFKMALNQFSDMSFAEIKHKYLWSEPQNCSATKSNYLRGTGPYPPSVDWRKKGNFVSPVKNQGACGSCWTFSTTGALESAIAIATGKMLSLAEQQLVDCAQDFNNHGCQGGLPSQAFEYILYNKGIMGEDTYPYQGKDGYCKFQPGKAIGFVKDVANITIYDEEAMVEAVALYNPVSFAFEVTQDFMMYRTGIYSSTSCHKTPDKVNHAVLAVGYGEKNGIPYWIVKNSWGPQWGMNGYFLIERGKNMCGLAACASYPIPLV

[7] = target: Cathepsin B (Homo sapiens) (UniProt P07858); assay: Inhibition of human cathepsin B
[8] = target: T1, Trypsin (Homo sapiens); assay: Substrate activity of trypsin (unknown origin) assessed as compound hydrolysis; type: protein assay
In short: (§1)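 Compound was incubated with each protease and the incubation mixtures were analysed by RP-HPLC for proteolytic degradation of the compound.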

[9] = target: Cathepsin B (Homo sapiens) (UniProt P07858); assay: Substrate activity of human cathepsin B assessed as compound hydrolysis; in short: as §1
[10] = target: T4, Cathepsin S (Homo sapiens, UniProt P25774); assay: Reversible inhibition of human cathepsin S at 20 uM preincubated for 30 mins followed by Biot-(PEG)2-Ahx-LeuValGly-DMK addition measured after 1 hr by chemiluminescence assay
Target sequence in this assay (P25774 115-331 limits assumed): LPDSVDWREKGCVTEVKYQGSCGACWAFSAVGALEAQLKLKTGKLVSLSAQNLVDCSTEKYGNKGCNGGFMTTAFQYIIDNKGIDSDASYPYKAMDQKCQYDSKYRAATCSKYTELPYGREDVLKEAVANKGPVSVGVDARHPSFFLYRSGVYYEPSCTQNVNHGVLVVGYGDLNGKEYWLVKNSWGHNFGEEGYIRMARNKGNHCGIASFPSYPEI

[11] = target: T4, Cathepsin S; assay: Reversible inhibition of human cathepsin S at 20 uM in presence of excess Z-LR-AMC
Target sequence in this assay (P25774 115-331 limits assumed): as above

[12] = target: T5, Cathepsin K (Homo sapiens) (UniProt P43235); assay: Inhibition of human cathepsin K […] activity at 3 uM pre-incubated for 30 mins before bradykinin substrate addition by reverse-phase chromatography
T5 sequence (whole entry): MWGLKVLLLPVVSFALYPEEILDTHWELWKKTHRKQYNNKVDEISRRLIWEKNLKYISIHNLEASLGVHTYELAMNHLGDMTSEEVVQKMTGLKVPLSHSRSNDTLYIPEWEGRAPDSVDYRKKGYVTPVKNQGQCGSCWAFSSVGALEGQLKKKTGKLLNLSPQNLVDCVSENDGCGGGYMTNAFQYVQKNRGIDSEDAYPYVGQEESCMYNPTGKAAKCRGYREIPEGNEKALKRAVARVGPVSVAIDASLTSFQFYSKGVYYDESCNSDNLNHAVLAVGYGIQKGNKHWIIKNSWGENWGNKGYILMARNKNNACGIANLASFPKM

[13] = target: T5, Cathepsin K (Homo sapiens); assay: Inhibition of human cathepsin K […] activity at 100 nM pre-incubated for 30 mins before bradykinin substrate addition by reverse-phase chromatography
[14] = target: T5, Cathepsin K (Homo sapiens); assay: Inhibition of human cathepsin K […] activity at 3 uM pre-incubated for 30 mins before Abz-Arg-Pro-Pro-Gly-Phe-Ser-Pro-Phe-Arg-(3-NO2-Tyr) substrate addition by reverse-phase chromatography
[15] = target: T5, Cathepsin K (Homo sapiens); assay: Inhibition of human cathepsin K […] activity at 100 nM pre-incubated for 30 mins before Abz-Arg-Pro-Pro-Gly-Phe-Ser-Pro-Phe-Arg-(3-NO2-Tyr) substrate addition by reverse-phase chromatography
[16] = target: T5, Cathepsin K (Homo sapiens); assay: Inhibition of human cathepsin K […] activity assessed as normalized bradykinin equivalents ratio at 5 uM pre-incubated for 15 mins before bradykinin substrate addition by competitive enzyme immunoassay (reference value: <0.5%); design: scale not given: the % may be the effect or the level left
[17] = target: T5, Cathepsin K (Homo sapiens); assay: Inhibition of human cathepsin K […] activity assessed as normalized bradykinin equivalents ratio at 5 uM pre-incubated for 15 mins before kallidin substrate addition by competitive enzyme immunoassay (reference value: <0.5%); design: scale not given: the % may be the effect or the level left
[18] = target: T4, Cathepsin S; assay: (§2) Reversible competitive inhibition of human cathepsin S using fluorogenic AMC-derived peptide substrate assessed as reduction in residual activity at pH 5.5 preincubated for 30 mins followed by substrate addition
In short: (§3)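 Ki values for cathepsin S determined at pH 5.5 and again at pH 7.4, a pH at which this enzyme stays stable and active, to compare the two conditions.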
Target sequence in this assay (P25774 whole entry): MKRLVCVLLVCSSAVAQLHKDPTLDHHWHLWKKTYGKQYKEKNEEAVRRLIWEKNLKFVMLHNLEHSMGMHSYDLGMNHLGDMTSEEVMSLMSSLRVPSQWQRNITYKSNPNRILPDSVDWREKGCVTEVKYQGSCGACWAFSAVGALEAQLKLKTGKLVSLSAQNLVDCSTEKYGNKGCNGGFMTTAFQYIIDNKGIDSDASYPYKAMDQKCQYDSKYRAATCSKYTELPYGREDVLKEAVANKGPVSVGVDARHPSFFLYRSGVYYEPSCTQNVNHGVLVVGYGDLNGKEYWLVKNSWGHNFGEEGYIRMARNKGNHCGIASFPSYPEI

[19] = target: T4, Cathepsin S; assay: Reversible competitive inhibition of human cathepsin S using fluorogenic AMC-derived peptide substrate assessed as reduction in residual activity at pH 7.4 preincubated for 30 mins followed by substrate addition; in short: as §3
Target sequence in this assay (P25774 whole entry): as above

[20] = target: T6, Cathepsin K (Homo sapiens, UniProt P43235); assay: Reversible competitive inhibition of human cathepsin K using fluorogenic AMC-derived peptide substrate assessed as reduction in residual activity preincubated for 30 mins followed by substrate addition
T6 sequence (P43235 whole entry): T5 sequence (whole entry)
In short: (§4)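 Inhibition constants (Ki) determined at pH 5.5, with reversibility and competitive mode also assessed.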

[21] = target: T7, Procathepsin L (Homo sapiens, UniProt P07711); assay: Reversible competitive inhibition of human cathepsin L using fluorogenic AMC-derived peptide substrate assessed as reduction in residual activity preincubated for 30 mins followed by substrate addition; in short: as §4
Target sequence in this assay (P07711 whole entry): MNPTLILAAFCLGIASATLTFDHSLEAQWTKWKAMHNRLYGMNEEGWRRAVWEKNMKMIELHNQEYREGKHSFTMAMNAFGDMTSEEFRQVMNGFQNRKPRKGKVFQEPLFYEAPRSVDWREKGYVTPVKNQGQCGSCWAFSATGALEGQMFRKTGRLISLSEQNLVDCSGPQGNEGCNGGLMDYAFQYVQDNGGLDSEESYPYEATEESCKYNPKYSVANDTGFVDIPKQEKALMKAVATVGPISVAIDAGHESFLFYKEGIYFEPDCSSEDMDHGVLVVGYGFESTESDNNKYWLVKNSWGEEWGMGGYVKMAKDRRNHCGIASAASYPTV

[22] = target: T8, Pro-cathepsin H (Homo sapiens, UniProt P09668); assay: Reversible competitive inhibition of human cathepsin H using fluorogenic AMC-derived peptide substrate assessed as reduction in residual activity preincubated for 30 mins followed by substrate addition
T8 sequence (P09668 whole entry): T3 sequence (whole entry)

[23] = target: T5, Cathepsin K (Homo sapiens); assay: Inhibition of human cathepsin K using fluorogenic AMC-derived peptide substrate assessed as reduction in residual activity preincubated for 30 mins followed by substrate addition
[24] = target: T7, Procathepsin L; assay: Inhibition of human cathepsin L using fluorogenic AMC-derived peptide substrate assessed as reduction in residual activity preincubated for 30 mins followed by substrate addition
Target sequence in this assay (P07711 114-333 limits assumed): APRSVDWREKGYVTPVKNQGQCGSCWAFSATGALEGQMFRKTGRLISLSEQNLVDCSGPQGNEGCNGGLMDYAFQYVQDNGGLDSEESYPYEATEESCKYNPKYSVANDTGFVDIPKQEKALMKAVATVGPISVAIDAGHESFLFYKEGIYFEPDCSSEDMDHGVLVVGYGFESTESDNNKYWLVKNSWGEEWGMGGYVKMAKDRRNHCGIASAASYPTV

[25] = target: T4, Cathepsin S; assay: Inhibition of human cathepsin S at 300 uM preincubated for 30 mins followed by Biot-(PEG)2-Ahx-LeuValGly-DMK addition measured after 1 hr by chemiluminescence assay
Target sequence in this assay (P25774 115-331 limits assumed): as the sequence (P25774 115-331 limits assumed) above

[26] = target: T4, Cathepsin S; assay: as §2; in short: as §3; remark: listed apart in the source
Target sequence in this assay (P25774 115-331 limits assumed): as above

[27] = target: T4, Cathepsin S; assay: Reversible inhibition of human cathepsin S at 300 uM in presence of excess Z-LR-AMC
Target sequence in this assay (P25774 115-331 limits assumed): as above

[28] = target: T4, Cathepsin S; assay: Inhibition of human cathepsin S using fluorogenic AMC-derived peptide substrate assessed as reduction in residual activity preincubated for 30 mins followed by substrate addition
Target sequence in this assay (P25774 115-331 limits assumed): as above

[29] = target: Cathepsin S (Mus musculus) (UniProt O70370); assay: Inhibition of cathepsin S in C57/Bl6 mouse spleen lysate using Z-Val-Leu-Arg-AMC as substrate at 100 uM preincubated for 30 mins followed by substrate addition; type: subcellular
[30] = target: Cathepsin B (Mus musculus) (UniProt P10605); assay: Inhibition of cathepsin B in C57/Bl6 mouse spleen lysate using Z-Arg-Arg-AMC as substrate at 100 uM preincubated for 30 mins followed by substrate addition; type: subcellular
Sequence of Cathepsin B (Mus musculus) (P10605 80-333 limits assumed): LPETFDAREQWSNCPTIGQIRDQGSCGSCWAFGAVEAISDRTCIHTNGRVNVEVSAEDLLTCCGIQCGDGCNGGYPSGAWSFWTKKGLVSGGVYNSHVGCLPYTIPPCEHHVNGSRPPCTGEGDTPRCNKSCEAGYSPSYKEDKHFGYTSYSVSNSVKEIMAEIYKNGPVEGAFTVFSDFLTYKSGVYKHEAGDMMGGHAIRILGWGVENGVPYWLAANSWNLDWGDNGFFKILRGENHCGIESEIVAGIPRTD

[31] = target: T5, Cathepsin K (Homo sapiens); assay: Inhibition of human cathepsin K […] activity assessed as normalized bradykinin equivalents ratio at 1 uM pre-incubated for 15 mins before bradykinin substrate addition by competitive enzyme immunoassay (reference value: <0.5%); design: scale not given: the % may be the effect or the level left
[32] = target: T5, Cathepsin K (Homo sapiens); assay: Inhibition of human cathepsin K […] activity assessed as normalized bradykinin equivalents ratio at 1 uM pre-incubated for 15 mins before kallidin substrate addition by competitive enzyme immunoassay (reference value: <0.5%); design: scale not given: the % may be the effect or the level left

inhibition [1]: inactive | inhibition [2]: inactive | inhibition [3]: inactive | inhibition [4]: inactive | inhibition [5]: inactive | inhibition [6]: inactive | inhibition [7]: inactive | Activity [8]: Active | Activity [9]: Active | inhibition [10]: Active | inhibition [11]: inactive | inhibition [12]: Active | inhibition [13]: Active | inhibition [14]: Active | inhibition [15]: Active | Activity [16]: 100% | Activity [17]: 100% | Ki [18]: Not Active | Ki [19]: Not Active | Ki [20]: 0.8 µM | Ki [21]: 22 µM | Ki [22]: Not Active
SMILES: N=C(N)NCCC[C@H](NC(=O)[C@H](Cc1ccccc1)NC(=O)[C@@H]1CCCN1C(=O)[C@H](CO)NC(=O)[C@H](Cc1ccccc1)n1cc(CNC(=O)[C@@H]2CCCN2C(=O)[C@@H]2CCCN2C(=O)[C@H](CCCNC(=N)N)NC(=O)c2ccc(N)cc2)nn1)C(=O)N[C@@H](Cc1ccc(O)c([N+](=O)[O-])c1)C(N)=O (H-[4Abz]RPP[X1]SPFR[Tyr(3-NO2)]-NH2)

inhibition [1]: inactive | inhibition [2]: inactive | inhibition [3]: inactive | inhibition [4]: inactive | inhibition [5]: inactive | inhibition [6]: inactive | inhibition [7]: inactive | inhibition [23]: Active | inhibition [24]: Active | inhibition [25]: Active | inhibition [26]: Active | inhibition [27]: inactive | Ki ([18]; read-out: Ki): 15 µM | Ki ([19]; read-out: Ki): 42 µM | Ki [20]: 10 µM | Ki [21]: 30 µM | Ki [22]: Not Active | inhibition [28]: Active
SMILES: CSCC[C@H](NC(=O)[C@@H]1CCCN1C(=O)[C@H](Cc1c[nH]cn1)NC(=O)[C@H](Cc1c[nH]c2ccccc12)NC(=O)[C@H](CCCNC(=N)N)NC(=O)CNC(C)=O)C(=O)NCc1cn([C@@H](C)C(=O)N2CCC[C@H]2C(=O)N[C@@H](Cc2c[nH]c3ccccc23)C(=O)N[C@@H](CCC(=O)O)C(=O)N[C@H](C)C(=O)N[C@H](CCCNC(=N)N)C(N)=O)nn1

inhibition [29]: Active | inhibition [30]: Active | Activity [31]: 100% | Activity [32]: 100%
SMILES: CC(C)C[C@H](NC(=O)[C@@H]1O[C@H]1C(=O)O)C(=O)NCCCCN=C(N)N
